Data as given in ChEMBL document CHEMBL4390675, “Dopamine D4 Receptor-Selective Compounds Reveal Structure-Activity Relationships that Engender Agonist Efficacy” (J Med Chem, 2019).
Calls of active or inactive are those of the source. The calls are words filed in the database; no cut-off is given here.

Experiments:
[1] = biological target: T1, D(3) dopamine receptor (Homo sapiens, UniProt P35462); assay: Displacement of [3H]N-methylspiperone from human D3 receptor expressed in HEK293 cell membranes measured after 60 mins by scintillation counting method
T1 sequence (P35462 whole entry): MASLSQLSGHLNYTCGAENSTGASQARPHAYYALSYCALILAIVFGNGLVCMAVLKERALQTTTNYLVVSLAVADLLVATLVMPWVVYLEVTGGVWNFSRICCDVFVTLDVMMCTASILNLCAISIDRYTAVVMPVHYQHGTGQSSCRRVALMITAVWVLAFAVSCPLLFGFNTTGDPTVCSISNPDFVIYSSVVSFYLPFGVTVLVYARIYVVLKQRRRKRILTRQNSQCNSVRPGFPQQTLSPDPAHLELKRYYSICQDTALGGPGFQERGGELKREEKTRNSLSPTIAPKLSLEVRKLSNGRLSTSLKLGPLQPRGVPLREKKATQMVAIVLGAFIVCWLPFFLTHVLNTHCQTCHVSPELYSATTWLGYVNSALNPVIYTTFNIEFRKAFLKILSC
Summary of the method: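 HEK293 cells stably expressing human D3R; membranes in EBSS buffer pH 7.4, stored at −80 °C. 20 μg protein/well with 0.4 nM [3H]N-methylspiperone (final), half-log dilutions in 30% DMSO, in triplicate. 60 min at room temperature, then GF/B filtration. Nonspecific binding with 10 μM (+)-butaclamol.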

[2] = biological target: T2, D(4) dopamine receptor (Homo sapiens, UniProt P21917); assay: Displacement of [3H]N-methylspiperone from human D4.4 receptor expressed in HEK293 cell membranes measured after 60 mins by scintillation counting method
T2 sequence (P21917 whole entry): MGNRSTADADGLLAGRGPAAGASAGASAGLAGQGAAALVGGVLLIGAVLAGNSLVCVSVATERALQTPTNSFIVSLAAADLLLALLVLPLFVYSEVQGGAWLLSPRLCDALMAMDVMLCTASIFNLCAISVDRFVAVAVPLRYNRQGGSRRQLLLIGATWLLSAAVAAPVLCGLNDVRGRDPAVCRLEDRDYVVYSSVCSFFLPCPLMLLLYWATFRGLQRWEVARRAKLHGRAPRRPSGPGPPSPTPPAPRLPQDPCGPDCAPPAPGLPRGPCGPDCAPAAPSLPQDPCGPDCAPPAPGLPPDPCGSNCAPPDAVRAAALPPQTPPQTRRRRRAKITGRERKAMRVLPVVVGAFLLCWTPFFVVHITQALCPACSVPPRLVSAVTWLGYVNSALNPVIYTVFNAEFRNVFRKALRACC
Summary of the method: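 Frozen HEK293 membranes stably expressing human D4.4R (30 μg/well) in EBSS-bicarbonate buffer, pH 7.4, were incubated with 0.4 nM [3H]N-methylspiperone and half-log compound dilutions (30% DMSO vehicle) for 60 min at room temperature. Nonspecific binding was defined by 10 μM (+)-butaclamol. Samples were filtered on GF/B filters and counted by scintillation.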

[3] = biological target: T3, D(2) dopamine receptor (Homo sapiens, UniProt P14416); assay: Agonist activity at human D2L receptor expressed in CHOK1 cells assessed as inhibition of forskolin-induced cAMP accumulation measured after 30 mins by Eu-cAMP tracer based TR-FRET assay; format: cell-based
T3 sequence (P14416 whole entry, canonical isoform): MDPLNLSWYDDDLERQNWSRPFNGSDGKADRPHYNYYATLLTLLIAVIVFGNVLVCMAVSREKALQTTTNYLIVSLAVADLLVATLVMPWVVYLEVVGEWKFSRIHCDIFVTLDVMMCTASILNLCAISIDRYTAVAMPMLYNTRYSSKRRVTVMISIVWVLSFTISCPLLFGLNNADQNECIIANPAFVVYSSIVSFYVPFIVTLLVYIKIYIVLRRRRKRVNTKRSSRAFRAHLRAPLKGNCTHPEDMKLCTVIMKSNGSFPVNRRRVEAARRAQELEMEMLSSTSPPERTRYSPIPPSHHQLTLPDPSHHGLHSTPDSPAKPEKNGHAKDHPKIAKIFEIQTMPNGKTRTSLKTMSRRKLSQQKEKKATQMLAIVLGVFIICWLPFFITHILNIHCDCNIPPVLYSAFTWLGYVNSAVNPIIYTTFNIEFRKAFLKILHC
Summary of the method: (§1)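 LANCE Ultra TR-FRET cAMP assay in CHO-K1 cells stably expressing human D2R long isoform or D4R. Cells were plated in HBSS/5 mM HEPES/0.2 μM metabisulfite, then immediately given compound plus forskolin (10 μM final) for 30 min at room temperature. Eu-cAMP tracer and ULight-anti-cAMP were added for 2 h in the dark. Values are % of maximal dopamine signal, nonlinear regression of triplicate runs, n = 3–4.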

[4] = biological target: T3, D(2) dopamine receptor; assay: Antagonist activity at human D2L receptor expressed in CHOK1 cells assessed as suppression of dopamine-induced inhibition of forskolin-stimulated cAMP accumulation measured after 30 mins by Eu-cAMP tracer based TR-FRET assay relative to dopamine; format: cell-based; details: 0.5 h
[5] = biological target: T2, D(4) dopamine receptor; assay: Agonist activity at human D4 receptor expressed in CHOK1 cells assessed as inhibition of forskolin-induced cAMP accumulation measured after 30 mins by Eu-cAMP tracer based TR-FRET assay; format: functional, cell-based; summary of the method: as §1
[6] = biological target: T2, D(4) dopamine receptor; assay: Antagonist activity at human D4 receptor expressed in CHOK1 cells assessed as suppression of dopamine-induced inhibition of forskolin-stimulated cAMP accumulation measured after 30 mins by Eu-cAMP tracer based TR-FRET assay; format: functional, cell-based
[7] = biological target: T3, D(2) dopamine receptor; assay: Agonist activity at human D2L receptor expressed in CHOK1 cells assessed as induction of beta-arrestin recruitment measured after 90 mins by luminescence assay; format: cell-based
Summary of the method: (§2)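 PathHunter enzyme-complementation assay in CHO-K1 cells stably expressing human D2R long isoform, D3R or D4R, seeded overnight in Ham's F12/10% FBS. Compounds were diluted in PBS with 0.2 μM sodium metabisulfite and applied at multiple concentrations for 90 min at 37 °C. Detection reagent was added for 45–60 min at room temperature, then luminescence was read. Values are % of maximal dopamine response, from nonlinear regression of triplicate runs, mean ± SEM, n = 3–4.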

[8] = biological target: T3, D(2) dopamine receptor; assay: Antagonist activity at human D2L receptor expressed in CHOK1 cells assessed as inhibition of dopamine-induced beta-arrestin recruitment measured after 90 mins by luminescence assay relative to control; format: cell-based
Summary of the method: (§3)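 Antagonist-mode PathHunter β-arrestin assay in CHO-K1 cells stably expressing human D2R long isoform or D3R, seeded overnight. Compound dilutions in PBS with 0.2 μM metabisulfite were co-incubated with an EC80 dopamine concentration for 90 min at 37 °C. Detection reagent was added for 45–60 min at room temperature, then luminescence was read. Values are % of dopamine EC80 response, from nonlinear regression of triplicate runs, n = 3–4.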

[9] = biological target: T3, D(2) dopamine receptor; assay: Antagonist activity at human D2L receptor expressed in CHOK1 cells assessed as inhibition of dopamine-induced beta-arrestin recruitment measured after 90 mins by luminescence assay; format: cell-based; summary of the method: as §3
[10] = biological target: T1, D(3) dopamine receptor; assay: Agonist activity at human D3 receptor expressed in CHOK1 cells assessed as induction of beta-arrestin recruitment measured after 90 mins by luminescence assay; format: cell-based; summary of the method: as §2
[11] = biological target: T1, D(3) dopamine receptor; assay: Antagonist activity at human D3 receptor expressed in CHOK1 cells assessed as inhibition of dopamine-induced beta-arrestin recruitment measured after 90 mins by luminescence assay; format: cell-based; summary of the method: as §3
[12] = biological target: T2, D(4) dopamine receptor; assay: Agonist activity at human D4 receptor expressed in CHOK1 cells assessed as induction of beta-arrestin recruitment measured after 90 mins by luminescence assay; format: cell-based; summary of the method: as §2
[13] = biological target: T2, D(4) dopamine receptor; assay: Antagonist activity at human D4 receptor expressed in CHOK1 cells assessed as inhibition of dopamine-induced beta-arrestin recruitment measured after 90 mins by luminescence assay; format: cell-based; details: read-out: IC50
[14] = biological target: T1, D(3) dopamine receptor; assay: Displacement of [3H](R)-(+)-7-OH-DPAT from human D3 receptor expressed in HEK293 cell membranes measured after 90 mins by scintillation counting method
Summary of the method: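 Fresh HEK293 hD3R membranes (40 μg/well) in 50 mM Tris, 10 mM MgCl2, 1 mM EDTA, pH 7.4 were incubated with 0.5 nM [3H]-(R)-(+)-7-OH-DPAT and half-log compound dilutions in 30% DMSO for 90 min at room temperature. Nonspecific binding was defined with 10 μM (+)-butaclamol. Samples were filtered on PEI-soaked GF/B filters and counted by scintillation.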

[15] = biological target: T3, D(2) dopamine receptor; assay: Agonist activity at human D2L receptor expressed in CHOK1 cells assessed as inhibition of forskolin-induced cAMP accumulation measured after 30 mins by Eu-cAMP tracer based TR-FRET assay relative to dopamine; format: cell-based; details: 0.5 h
[16] = biological target: T3, D(2) dopamine receptor; assay: Agonist activity at human D2L receptor expressed in CHOK1 cells assessed as induction of beta-arrestin recruitment measured after 90 mins by luminescence assay relative to control; format: cell-based
Summary of the method: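 PathHunter enzyme-complementation assay in CHO-K1 cells stably expressing human D2R long isoform, seeded 2625 cells/well and incubated overnight. Compounds diluted in PBS with 0.2 μM sodium metabisulfite, tested at multiple concentrations, 90 min at 37 °C. Detection reagent then 45–60 min at room temperature, luminescence read. Normalized to maximal dopamine response. Nonlinear regression of triplicate runs, n = 3–4.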

[17] = biological target: T1, D(3) dopamine receptor; assay: Agonist activity at human D3 receptor expressed in CHOK1 cells assessed as induction of beta-arrestin recruitment measured after 90 mins by luminescence assay relative to control; format: cell-based; summary of the method: as §2
[18] = biological target: D(1A) dopamine receptor (Homo sapiens) (UniProt P21728); assay: Agonist activity at D1 receptor (unknown origin) stably expressed in CHOK1 cells assessed as induction of beta-arrestin recruitment measured after 90 mins by luminescence assay; format: cell-based
Sequence of D(1A) dopamine receptor (Homo sapiens) (P21728 whole entry): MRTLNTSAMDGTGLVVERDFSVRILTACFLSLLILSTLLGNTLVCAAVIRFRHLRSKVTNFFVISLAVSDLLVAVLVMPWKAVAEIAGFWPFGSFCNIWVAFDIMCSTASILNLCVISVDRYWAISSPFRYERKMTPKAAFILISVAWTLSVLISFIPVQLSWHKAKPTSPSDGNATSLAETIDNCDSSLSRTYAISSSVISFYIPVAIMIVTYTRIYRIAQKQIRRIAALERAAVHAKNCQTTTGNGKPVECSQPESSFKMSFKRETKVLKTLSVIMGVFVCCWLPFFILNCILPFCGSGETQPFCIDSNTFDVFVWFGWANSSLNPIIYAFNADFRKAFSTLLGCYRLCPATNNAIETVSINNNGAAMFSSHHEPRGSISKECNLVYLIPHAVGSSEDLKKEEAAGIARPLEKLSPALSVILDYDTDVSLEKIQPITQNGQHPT

[19] = biological target: D(1B) dopamine receptor (Homo sapiens) (UniProt P21918); assay: Agonist activity at D5 receptor (unknown origin) stably expressed in CHOK1 cells assessed as induction of beta-arrestin recruitment measured after 90 mins by luminescence assay; format: cell-based
Sequence of D(1B) dopamine receptor (Homo sapiens) (P21918 whole entry): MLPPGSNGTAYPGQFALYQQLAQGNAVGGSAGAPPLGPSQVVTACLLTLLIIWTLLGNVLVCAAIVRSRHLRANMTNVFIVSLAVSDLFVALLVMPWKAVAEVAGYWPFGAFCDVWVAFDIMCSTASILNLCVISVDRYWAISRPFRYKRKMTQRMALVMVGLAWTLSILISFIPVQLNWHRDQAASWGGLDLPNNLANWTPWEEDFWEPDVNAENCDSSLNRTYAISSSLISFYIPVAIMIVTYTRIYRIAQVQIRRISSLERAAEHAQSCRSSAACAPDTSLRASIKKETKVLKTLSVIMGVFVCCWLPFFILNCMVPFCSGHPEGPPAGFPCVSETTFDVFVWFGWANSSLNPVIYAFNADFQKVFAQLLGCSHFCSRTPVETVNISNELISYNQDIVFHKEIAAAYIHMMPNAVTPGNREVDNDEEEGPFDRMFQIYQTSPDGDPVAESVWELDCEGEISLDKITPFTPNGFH

[20] = biological target: D(1A) dopamine receptor (Homo sapiens) (UniProt P21728); assay: Antagonist activity at D1 receptor (unknown origin) stably expressed in CHOK1 cells assessed as inhibition of dopamine-induced beta-arrestin recruitment measured after 90 mins by luminescence assay; format: cell-based
[21] = biological target: D(1B) dopamine receptor (Homo sapiens) (UniProt P21918); assay: Antagonist activity at D5 receptor (unknown origin) stably expressed in CHOK1 cells assessed as inhibition of dopamine-induced beta-arrestin recruitment measured after 90 mins by luminescence assay; format: cell-based
[22] = biological target: T2, D(4) dopamine receptor; assay: Displacement of [3H](R)-(+)-7-OH-DPAT from human D4.4 receptor expressed in HEK293 cell membranes measured after 90 mins by scintillation counting method
Summary of the method: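 HEK293 cells stably expressing human D4.4R; membranes used fresh in 50 mM Tris, 10 mM MgCl2, 1 mM EDTA, pH 7.4. 60 μg protein/well with 3 nM [3H]-(R)-(+)-7-OH-DPAT (final), half-log dilutions in 30% DMSO, in triplicate. 90 min at room temperature, then GF/B filtration. Nonspecific binding with 10 μM (+)-butaclamol.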

[23] = biological target: T4, D(4) dopamine receptor (Homo sapiens) (UniProt P21917); assay: Agonist activity at human D4 receptor expressed in CHOK1 cells assessed as inhibition of forskolin-induced cAMP accumulation measured after 30 mins by Eu-cAMP tracer based TR-FRET assay relative to dopamine; format: functional, cell-based; summary of the method: as §1
T4 sequence (whole entry): T2 sequence (P21917 whole entry)

[24] = biological target: T4, D(4) dopamine receptor (Homo sapiens); assay: Antagonist activity at human D4 receptor expressed in CHOK1 cells assessed as suppression of dopamine-induced inhibition of forskolin-stimulated cAMP accumulation measured after 30 mins by Eu-cAMP tracer based TR-FRET assay relative to dopamine; format: functional, cell-based; set-up: concentration or dose not given beside the values
[25] = biological target: T4, D(4) dopamine receptor (Homo sapiens); assay: Agonist activity at human D4 receptor expressed in CHOK1 cells assessed as induction of beta-arrestin recruitment measured after 90 mins by luminescence assay relative to control; format: cell-based; summary of the method: as §2
[26] = biological target: T4, D(4) dopamine receptor (Homo sapiens); assay: Antagonist activity at human D4 receptor expressed in CHOK1 cells assessed as inhibition of dopamine-induced beta-arrestin recruitment measured after 90 mins by luminescence assay relative to control; format: cell-based; set-up: concentration or dose not given beside the values

Structure (SMILES)	Ki [1] [nM]	Ki [2] [nM]	EC50 [3]	inhibition (INH) [4] [%]	IC50 [6] [nM]	EC50 [7]	INH [8]	EC50 [10]	EC50 [12]	IC50 [13] [nM]	Ki [14] [nM]	Emax [15] [%]	EC50 ([5]; read-out: EC50) [nM]	EC50 ([10]; read-out: EC50) [nM]	IC50 ([11]; read-out: IC50) [nM]	Activity [18]	Activity [19]	inhibition [20]	inhibition [21]	Ki [22] [nM]	other results
O=C(CN1CCN(c2ccc(Cl)cn2)CC1)Nc1cccnc1	> 50000	5000	Not Active	100	40000	Not Active	Not Active	Not Active	Not Active	23400	–	–	–	–	–	–	–	–	–	–	EC50 [5]: Not Active; IC50 [9]: Not Active; IC50 [11]: Not Active
Cc1cccc(NC(=O)CCN2CCC(c3ccccn3)CC2)c1	3040	> 10000	–	–	6340	–	72.1%	–	Not Active	3800	510	83.1	349	970	> 50000	inactive	inactive	inactive	inactive	–	Emax [16]: 48.9%; Emax [17]: 55.4%
Cc1cccc(NC(=O)CN2CCC(c3ccccc3)CC2)c1	433	25.8	Not Active	100	2	Not Active	99.7%	Not Active	–	135	777	–	15.4	–	> 50000	inactive	inactive	inactive	inactive	1.4	Emax [23]: 32.9%; inhibition [24]: 46.7%; Emax [25]: 14%; EC50 ([12]; read-out: EC50): 242 nM; inhibition [26]: 93.3%
Cc1cccc(NC(=O)CCN2CCN(c3ccccn3)CC2)c1	3790	297	–	–	1630	–	77.7%	–	Not Active	1090	781	79.7	612	1600	> 50000	inactive	inactive	inactive	inactive	32.2	Emax [16]: 44.1%; Emax [17]: 41.4%
Cc1cccc(NC(=O)CN2CCC(c3ccccn3)CC2)c1	1680	54.2	Not Active	–	68.4	Not Active	94.8%	–	–	191	167	–	2.7	> 100000	> 100000	inactive	inactive	inactive	inactive	3.95	Emax [23]: 61.9%; inhibition [24]: 53.8%; Emax [25]: 22.5%; EC50 ([12]; read-out: EC50): 473 nM; inhibition [26]: 81.7%
